HSF1 inh: HSF1 inhibition. activity change, negative = inhibition, % at 7.5 µM (by protocol). 300,000 compounds, 0.77% hits. NIH3T3-HGL HSE-luciferase, MG132-induced, luminescence 8 h; active compounds read low;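 active means more than half of replicate wells show activity change below -50%, luminescence cut by over half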;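 further: luciferase reports HSF-1 transcriptional activity via heat shock element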
Hsp70 act: Hsp70 transcriptional activation, primary screen. HeLa Hsp70 promoter luciferase reporter, luminescence; scaled: vehicle 0, proteasome-inhibitor control 100%. activation, % at 10 µM. 200,000 compounds, 0.04% hits;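 active means activation above the mean across all tested compounds plus 3 SD, cutoff set per campaign, cut at about 5.5% in these data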
PERK inh: inhibitors of human PERK kinase. CHO PERK-DD fusion, SEAP luminescence translation reporter. inhibition, % at 5.6 µM. Q9NZJ5. 220,000 compounds, 0.17% hits. AID 1416;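 active means inhibition above the mean inhibition of all tested compounds plus 3 SD, set separately per screening campaign, cut at about 2.9% in these data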;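 further: PERK kinase domain activated by AP20187 dimerizer at 100 nM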
PolyA inh: yeast polyadenylation inhibition. AID 1875. 300,000 compounds, 0.02% hits. activity score, % at 12 µM. S. cerevisiae SKY197-pL101 polyadenylation reporter, beta-gal luminescence; efflux-impaired pdr1/pdr3 knockout yeast; score 100 = 6 SD above DMSO;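 active means lowest replicate activity score at least 50, where 100 means six control SD above control mean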;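 further: yeast exposed to compound for 9 h at 30 °C; higher score means more reporter readthrough which indicates perturbed polyadenylation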
STAT3 activator: STAT3 signaling activation | activation (% of control), % at 5.6 µM | 190,000 compounds, 0.91% hits | U3A cells, IL-6 STAT3-luciferase reporter, luminescence; 100% = signal with IL-6 EC80 alone;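 active means activation above the screen-wide mean of compound activation plus 3 SD, cut at about 130% in these data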
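Material: human STAT1-deficient U3A cells with stable STAT3-luciferase reporter / Probe or stimulus: IL-6 stimulus at 33 ng/mL final / Schedule: 1 h compound pre-exposure, 6 h IL-6 stimulation, 37 °C / Technique: luminescence / Read-out basis: percent of IL-6-only median luminescence / Control set: IL-6-only high control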
AHR activator: activators of human aryl hydrocarbon receptor. AID 2796. AHR-responsive luciferase reporter cells, luminescence. 320,000 compounds, 2.5% hits. activation, % at 5 µM; in the data active means activation above about 47%
A number is an active result. A selection: hits, their analogues and other compounds. The true share with any hit is near 3.6%.

Results for CCCCCNCC(=O)Nc1cccc(C(=O)Nc2cccc(C(F)(F)F)c2)c1 ?
HSF1 inh: inactive; Hsp70 act: inactive; PERK inh: inactive; PolyA inh: inactive; STAT3 activator: inactive; AHR activator: inactive

How did Cc1ccccc1NC(=O)CON=C(N)c1ccccc1 do in these assays?
AHR activator: inactive

What do the screens show for `O=[N+]([O-])c1ccccc1/C=C/c1ccc2ccccc2n1`?
HSF1 inh: inactive; PolyA inh: inactive; AHR activator: 74.7

How did COc1ccc(Cl)cc1NC(=O)CN1C(=O)CC(C)S(=O)(=O)c2ccccc21 (stereo unspecified) do in these assays?
HSF1 inh: inactive; Hsp70 act: inactive; PERK inh: inactive; PolyA inh: inactive; STAT3 activator: inactive; AHR activator: inactive

What do the screens show for `Cn1c(SCc2nc3ccccc3c(=O)[nH]2)nc2ccccc21`?
HSF1 inh: inactive; Hsp70 act: inactive; PERK inh: inactive; PolyA inh: inactive; STAT3 activator: inactive; AHR activator: 61

How did COC(=O)[C@]1(C)N[C@H](CN(C)C(=O)COc2ccccc2)[C@@H]2C(=O)N(C)C(=O)[C@@H]21 do in these assays?
AHR activator: inactive

How did O=S1(=O)CCOC[C@H](c2ccccc2)N1Cc1cccc(Cl)c1 do in these assays?
HSF1 inh: inactive; PolyA inh: inactive; AHR activator: inactive

Results for COC(=O)[C@]1(CC(C)C)N[C@H](c2ccc(-c3cccc(Cl)c3)cc2)[C@@H]2C(=O)N(C)C(=O)[C@@H]21 ?
HSF1 inh: inactive; PolyA inh: inconclusive; AHR activator: inactive

Results for O=C1C(SCCO)=C(SCCO)C(=O)c2ccccc21 ?
AHR activator: 57.7

How did COc1cccc(C2CC(c3ccccc3)n3ncnc3N2)c1 (stereo unspecified) do in these assays?
HSF1 inh: -77.3; Hsp70 act: inactive; PERK inh: inactive; PolyA inh: inactive; STAT3 activator: inactive; AHR activator: inactive

Results for CCOC(=O)c1c(C)n(C)c2ccc(OC)c(NC(=O)CCN3CCC(Cc4ccccc4)CC3)c12 ?
HSF1 inh: inactive; PERK inh: inactive; PolyA inh: inactive; AHR activator: 66

What do the screens show for `O=C(NCCNC(=O)c1ccc(Br)o1)c1cccnc1`?
HSF1 inh: inactive; PolyA inh: inactive; AHR activator: inactive

What do the screens show for `Cc1ccc(NC(=O)c2cc(C(=O)Nc3ccc(C)cc3)n(C)n2)cc1`?
HSF1 inh: inactive; PolyA inh: inactive; AHR activator: 61.7

What do the screens show for `O=C(Nc1ccccc1N1CCOCC1)c1ccc(Cl)nc1`?
HSF1 inh: inactive; Hsp70 act: inactive; PERK inh: inactive; PolyA inh: inactive; STAT3 activator: inactive; AHR activator: 60

What do the screens show for `COc1ccc(NC(=O)CCS(=O)(=O)c2ccc3c(c2)oc(=O)n3C)cc1`?
HSF1 inh: inactive; PolyA inh: inactive; AHR activator: inactive

What do the screens show for `CCOC(=O)c1c(/N=C/N(C)C)sc(C)c1C`?
HSF1 inh: inactive; Hsp70 act: inactive; PERK inh: inactive; PolyA inh: inactive; STAT3 activator: inactive; AHR activator: inactive

Results for COc1ccc(Cl)cc1C(=O)Nc1cccc2ncccc12 ?
HSF1 inh: inactive; PolyA inh: inactive; AHR activator: 66.3

Results for C=CCNC(=O)c1ccccc1NC(=O)c1ccccc1C ?
HSF1 inh: inactive; Hsp70 act: inactive; PERK inh: inactive; PolyA inh: inactive; STAT3 activator: inactive; AHR activator: inactive

Results for O=C(NCc1ccc(F)cc1)C1CCCN(c2cnccn2)C1 (stereo unspecified) ?
HSF1 inh: inactive; PolyA inh: inactive; AHR activator: 52.5

Results for CNC(=S)N/N=C(\C)c1ccc2c(c1)OCCO2 ?
HSF1 inh: inactive; Hsp70 act: inactive; PERK inh: inactive; PolyA inh: inactive; STAT3 activator: inactive; AHR activator: 48.4

Results for Clc1ccc(-c2nc3cnccn3c2Nc2ccc3c(c2)OCO3)cc1 ?
HSF1 inh: inactive; Hsp70 act: inactive; PERK inh: inactive; PolyA inh: inactive; STAT3 activator: inactive; AHR activator: inactive

What do the screens show for `Cc1ccsc1C1NC(=O)c2c(sc3c2CCCC3)N1` (stereo unspecified)?
HSF1 inh: inactive; Hsp70 act: inactive; PERK inh: inactive; PolyA inh: inactive; STAT3 activator: inactive; AHR activator: 113.6

What do the screens show for `O=C(CNc1ccccc1)N/N=C/c1c[nH]c2ccccc12`?
HSF1 inh: inactive; Hsp70 act: inactive; PERK inh: inactive; PolyA inh: inactive; STAT3 activator: inactive; AHR activator: 50.4

What do the screens show for `COC(=O)c1ccccc1NC(=O)C1CC(c2ccccc2O)=NO1` (stereo unspecified)?
HSF1 inh: inactive; Hsp70 act: inactive; PERK inh: inactive; PolyA inh: inactive; STAT3 activator: inactive; AHR activator: inactive

Results for COc1ccc(Cl)cc1NC(=O)CCc1ccccc1 ?
HSF1 inh: inactive; Hsp70 act: inactive; PERK inh: inactive; PolyA inh: inactive; STAT3 activator: inactive; AHR activator: inactive

Results for COc1ccc(OC)c(NC(=O)CSc2nc(N3CCOCC3)nc(N3CCOCC3)n2)c1 ?
HSF1 inh: inactive; PolyA inh: inactive; AHR activator: inactive

How did Cc1cc(C)n2nc(C(=O)OCC(=O)N(C)CC(=O)Nc3ccccc3Cl)nc2n1 do in these assays?
HSF1 inh: inactive; PolyA inh: inactive; AHR activator: inactive

What do the screens show for `CCCCNC(=O)O[C@@H]1C[C@H]2CCC(=O)N3CC[C@@H](C1)[C@@H]23`?
HSF1 inh: inactive; PolyA inh: inactive; AHR activator: inactive

How did Cc1ccc([N+](=O)[O-])c(OCCCN2CCC(Cc3ccccc3)CC2)c1 do in these assays?
HSF1 inh: -59.6; PolyA inh: inactive; AHR activator: inactive

How did COc1cc(C#N)c(NS(=O)(=O)c2ccc3[nH]c(=O)sc3c2)cc1OC do in these assays?
HSF1 inh: inactive; PolyA inh: inactive; AHR activator: inactive

What do the screens show for `COc1cccc(NCc2cc(=O)oc3cc(-c4ccccc4)c(O)cc23)c1`?
HSF1 inh: inactive; Hsp70 act: inactive; PERK inh: inactive; PolyA inh: inactive; STAT3 activator: inactive; AHR activator: 75.9

What do the screens show for `CCOC(=O)/C(=N\Nc1ncnc2ccccc12)c1ccc(C)cc1`?
HSF1 inh: inactive; PolyA inh: inactive; AHR activator: inactive

How did CCCCCCSc1cc(-c2nc3cc(C)ccn3c2NC2CCCCC2)ccc1OC do in these assays?
HSF1 inh: inactive; PolyA inh: inactive; AHR activator: inactive

Results for Cc1cc(C(=O)CN2C(=O)C(=O)N(Cc3ccccc3)C2=O)c(C)n1-c1ccc2c(c1)OCCO2 ?
HSF1 inh: -70.4; Hsp70 act: inactive; PERK inh: inactive; PolyA inh: inactive; STAT3 activator: inactive; AHR activator: inactive

Bioassay records deposited in PubChem by several laboratories.
